This is a sample that favours compounds with a hit; in the whole collection about 3.7% have one here.
Kir21 block: inhibitors of mouse Kir2.1 inward-rectifier potassium channel; Inward rectifier potassium channel 2 (Mus musculus), P35561; HEK293-Kir2.1, FluxOR thallium flux fluorescence; stronger effect = lower value; B-score at 10 µM; 310,000 tested, 0.85% active; AID 1672, 2009;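 active means fluorescence ratio B-score at or below minus 3 SD of library scores, with starting-brightness B-score within 2 SD, cut at about -4.2 in these data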;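 further: channel flux triggered by added potassium and thallium sulfate stimulus; B-score of peak minus minimum fluorescence over baseline after thallium stimulus; more negative B-score means stronger Kir2.1 block with less thallium influx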
hERG protect: hERG rescue from dofetilide block, primary screen, cell-based, CHO-hERG, FluxOR thallium flux, dofetilide IC70; Voltage-gated inwardly rectifying potassium channel KCNH2 (Homo sapiens), Q12809; activation (rescue from dofetilide block), less the hit threshold, % at 10 µM; 310,000 tested, 0.51% active; dofetilide IC70 present;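 active means activation above the mean of controls blocked by dofetilide plus 5 SD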;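 further: thallium influx through hERG after potassium depolarization seen as dye fluorescence rise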
KCNQ1 act: potentiators or activators of KCNQ1 channel, primary screen, cell-based, thallium flux, high-throughput | AID 2648, 2010 | 310,000 tested, 0.35% active | B-score at 10 µM | CHO-K1 KCNQ1, thallium flux FluxOR fluorescence; stronger effect = higher value;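 active means fluorescence ratio B-score, a plate-corrected score, at least three library SD, with initial intensity B-score within 5 SD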
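Test system: CHO-K1 cells stably expressing KCNQ1 / Medium: assay buffer / Also added: depolarizing K+/Tl+ stimulus, K2SO4 and Tl2SO4 each 12.5 mM in 5x stock / Incubation: 90 min dye loading and 20 min compound exposure, both at room temperature / Signal: thallium influx via FluxOR fluorescence, kinetic imaging / Evaluation: B score of baseline-normalized fluorescence ratio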
KCNK9 inh: KCNK9 potassium channel inhibitors, primary screen, HEK293 cells, thallium flux; AID 488922, 2010; 310,000 tested, 1.2% active; FluxOR thallium flux fluorescence; stronger effect = lower value; B-score at 10 µM;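 active means ratio B-score over 3 SD below the library mean, with starting fluorescence within 5 SD of its mean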;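 further: negative B-score means less thallium flux so channel inhibition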
Target sequence (Q9NPC2 whole entry, looked up): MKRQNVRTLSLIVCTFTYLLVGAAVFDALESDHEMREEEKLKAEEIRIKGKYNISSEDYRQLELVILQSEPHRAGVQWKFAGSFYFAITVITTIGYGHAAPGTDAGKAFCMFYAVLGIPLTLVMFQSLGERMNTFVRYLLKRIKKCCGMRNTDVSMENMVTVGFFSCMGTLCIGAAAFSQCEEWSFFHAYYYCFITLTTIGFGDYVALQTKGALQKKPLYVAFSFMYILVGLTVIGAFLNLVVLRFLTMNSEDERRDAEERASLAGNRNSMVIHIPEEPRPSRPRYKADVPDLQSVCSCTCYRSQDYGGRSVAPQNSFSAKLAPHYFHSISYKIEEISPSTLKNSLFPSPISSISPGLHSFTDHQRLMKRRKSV
KCNK3 block: human KCNK3 channel inhibitors, primary screen, CHO cells, FluxOR thallium flux, B-score; FluxOR fluorescence; stronger effect = lower value; B-score at 10 µM; 340,000 tested, 0.84% active;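 active means B-score under library mean minus 4 SD, starting fluorescence ratio at most library mean plus 5 SD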;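 further: more negative B-score means stronger inhibition of thallium flux through KCNK3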
KCNQ1 inh: inhibitors of human KCNQ1 channel, primary screen, cell-based, thallium flux, high-throughput; CHO-K1 KCNQ1, FluxOR thallium flux fluorescence; stronger effect = higher value; B-score at 10 µM; 310,000 tested, 1.3% active; AID 2642, 2010;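 active means compounds whose thallium flux B-score, printed positive for inhibition, exceeds three library SD while starting fluorescence stays within three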;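 further: channel opened by potassium depolarization with thallium stimulus after 20 min compound exposure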
KCNK9 block conf: KCNK9 potassium channel inhibitors, confirmation, HEK293 cells, thallium flux, duplicate. FluxOR thallium flux fluorescence. AID 492992, 2010. 4,900 tested, 43% active. inhibition, % at 10 µM. shares compounds with KCNK9 inh;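 active means thallium signal inhibited by more than 5 SD of the compound-free buffer control wells, on both duplicate plates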;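 further: 0% = assay buffer control wells without compound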
Kir2-1 spec: mouse Kir2.1 channel inhibition, confirmation, selectivity assay for KCNK9 modulator project, cell-based, HEK293, thallium flux | shares compounds with KCNK9 inh | Kir2.1 cells, FluxOR thallium flux fluorescence | inhibition, % at 10 µM | 4,900 tested, 4% active | AID 492993, 2010;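 active means thallium signal drop more than 5 SD beyond the mean of the no-compound control wells, seen in both duplicate plates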;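 further: signal is fluorescence rise after thallium addition divided by baseline fluorescence; plate controls were assay buffer only for no effect and full block by chlorpromazine control for full effect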
HEK293 Tl ctr: thallium flux in non-induced HEK293 cells, confirmation, counter-screen for KCNK9 inhibitor project, cell-based, second counter screen, non-induced KCNK9-HEK293; inhibition, % at 10 µM; FluxOR thallium flux; 4,900 tested, 40% active; shares compounds with KCNK9 inh;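 active means thallium signal drop beyond 5 SD of the untreated control mean, on both duplicate plates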;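 further: plate controls were buffer only IC0 wells for no effect and SID17386958 at its maximal inhibitory level for full effect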
KCNK3 inh conf: retest of human KCNK3 channel inhibitors, confirmation, CHO cells, FluxOR thallium flux, triplicate; ratio percent of control, % at 10 µM; shares compounds with KCNK3 block; 2,400 tested, 99% active; FluxOR fluorescence; 0% buffer, 100% carvedilol maximal block;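 active means ratio percent of control, averaged over triplicates, above buffer control mean plus 5 SD, cut at about 64% in these data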;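 further: ratio is the fluorescence rise from min to max over baseline after thallium stimulus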
KCNK3 uninduced: thallium flux inhibition in non-induced cells, primary screen, counter-screen for KCNK3 inhibitor project, cell-based, non-induced KCNK3 line, FluxOR thallium, triplicate | shares compounds with KCNK3 block | non-induced KCNK3 parental cells; stronger effect = lower value | thallium flux ratio (lower = more inhibition) at 10 µM | 2,400 tested, 40% active;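 active means thallium flux ratio, averaged over three wells, more than 5 SD below the buffer control mean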;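 further: host cells are CHO cells without KCNK3 induction; ratio is peak minus trough fluorescence over baseline then normalized to buffer controls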
* marks the source's active call; other numbers are inactive results; i = inactive; . = no result given.

SMILES	Kir21 block	hERG protect	KCNQ1 act	KCNK9 inh	KCNK3 block	KCNQ1 inh	KCNK9 block conf	Kir2-1 spec	HEK293 Tl ctr	KCNK3 inh conf	KCNK3 uninduced
COc1ccc(CCN(C)C(=O)c2cc(S(=O)(=O)N3CCCCC3)ccc2Cl)cc1OC	0.03	-12	i	i	i	i	.	.	.	.	.
CC(C)(C)OC(=O)N1CCN(c2ccc(CNC(=O)c3ccc(Cl)cc3)cc2)CC1	0.84	-2	i	i	i	i	i	i	i	.	.
Cn1nc(-c2ccccc2)c(C#N)c1Sc1cccc(Cl)c1	-0.1	-10	i	-11*	-9.1*	i	55%*	i	52%*	113*	0.15*
CC1(C)Oc2ccc3ccc(=O)oc3c2/C(=C/Nc2ccccc2)C1=O	0.06	-11	i	-12*	-11*	i	56%*	i	i	110*	i
CSc1nc2c(c(=O)[nH]1)C(c1ccc(C(F)(F)F)cc1)CC(=O)N2 (stereo unspecified)	0.07	-5	i	i	i	i	.	.	.	.	.
COc1ccc(C(C)=O)cc1COC(=O)c1cc2ccccc2cc1O	2.2	-9	i	-15*	-13*	i	32%*	i	29%*	109*	i
CN(CC(=O)Nc1cccc(C(F)(F)F)c1)Cc1ccccc1	-0.92	-8	i	-15*	-12*	i	64%*	i	41%*	106*	i
O=C(Nc1cccc(-c2cn3c(n2)SCC3)c1)c1ccc(Br)o1	2.3	-16	i	-10*	i	i	37%*	i	i	109*	i
CCC(CC)COC(=O)C(C#N)c1nc2ccccc2nc1N1CCOCC1 (stereo unspecified)	-0.11	-19	i	-16*	-12*	i	66%*	i	49%*	104*	0.13*
Cc1nn(Cc2ccc(C(=O)Nc3ccc(C(=O)OC(C)C)cc3)o2)c(C)c1Cl	-0.47	-12	i	-10*	-9.5*	i	56%*	i	i	107*	i
O=C(O)c1ccc(NC(=O)c2ccccc2NC(=O)c2cccc(F)c2)cc1	0.66	-3	i	i	i	i	.	.	.	.	.
COc1ccc(C2(CNC(=O)c3ccccc3)CCCC2)cc1OC	-0.63	0	i	i	i	i	.	.	.	.	.
COc1cccc(COCCN2CCN(S(=O)(=O)c3ccc(C)cc3)CCC2=O)c1	-2.1	-6	i	i	i	i	i	i	i	.	.
COc1ccccc1OCC(=O)Nc1cccc(-c2nc3ccccc3o2)c1	-0.9	-3	i	-12*	i	i	45%*	i	i	114*	i
Cc1cc(Nc2ccc(Cl)cc2)n(-c2cccc(Cl)c2)n1	0.12	-14	i	-8.2*	-9*	i	50%*	i	32%*	149*	0.15*
C=CC[n+]1c(-c2ccc(Cl)cc2Cl)csc1Nc1c(C)n(C)n(-c2ccccc2)c1=O	-0.54	-20	i	i	i	i	i	i	i	.	.
O=C(NNC(=O)c1ccccc1OCc1ccccc1)c1ccccc1F	0.95	-13	i	-9.8*	-11*	i	29%*	i	24%*	118*	0.15*
CC(Oc1ccc(F)cc1)C(=O)Nc1cc(S(=O)(=O)N2CCCCC2)ccc1N1CCN(C)CC1 (stereo unspecified)	.	.	.	.	i	.	.	.	.	.	.
c1coc(CN(Cc2ccco2)c2ncnc3c2oc2ccccc23)c1	0.05	-9	i	-18*	-12*	i	70%*	i	i	139*	0.14*
O=C(COc1ccc2c(c1)OCO2)Nc1cccc(F)c1	0.24	-5	i	i	i	i	.	.	.	.	.
Cc1ccc(Nc2nc(-c3cccnc3)nc3ccccc23)cc1	0.28	-3	i	i	i	i	.	.	.	.	.
O=C(O)/C=C\C(=O)Nc1ccc(N2CCN(c3ccc(Cl)c(Cl)c3)CC2)cc1	2.1	-9	i	i	i	i	i	i	i	.	.
Cc1c(NC(=O)COC(=O)C2(c3ccc(F)cc3)CCCC2)c(=O)n(-c2ccccc2)n1C	1.4	-5	i	i	i	i	.	.	.	.	.
Fc1ccccc1N1CCN(C2CCCN(Cc3cccc(C(F)(F)F)c3)C2)CC1 (stereo unspecified)	-2	-13	i	i	i	i	i	i	i	.	.
O=S(=O)(c1ccc(Br)s1)N1CCC(Cc2ccccc2)CC1	0.89	-19	i	i	-9.1*	i	i	i	i	100*	i
COCC(=O)N(Cc1ccccc1)c1ccccn1	-0.87	0	i	i	i	i	.	.	.	.	.
O=C(Nc1cccc(OC(F)(F)F)c1)c1ccc(Br)o1	-0.34	-15	i	-10*	-9.6*	i	44%*	i	i	116*	i
CN(c1ccccc1)S(=O)(=O)c1cccc2ccccc12	-3	-6	i	-9*	-10*	i	39%*	i	30%*	113*	i
C=CCNC(=O)NC(=O)COC(=O)/C(C#N)=C/c1cc(C)n(CCC(C)C)c1C	-0.11	-5	i	i	i	i	.	.	.	.	.

Assay outcomes deposited in PubChem by Johns Hopkins Ion Channel Center.
